# Test results from ChEMBL document CHEMBL1125789, “Synthesis and selective class III antiarrhythmic activity of novel N-heteroaralkyl-substituted 1-(aryloxy)-2-propanolamine and related propylamine derivatives” (J Med Chem, 1991).
# Experiments:
# Canis familiaris [1] = species: Canis familiaris; assay: Repolarization to reach -60mV, in canine Purkinje Fibers at a concentration of 0.01 uM at 300 ms (simulating tachycardia); type: functional, Canis lupus familiaris, Purkinje fiber
# Outline: (§1)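 Isolated canine Purkinje fiber bundles were driven by square-wave pulses 2.0 ms long at 2× threshold and equilibrated ≥1 h to steady state. Each concentration was superfused 45–60 min before recording, and action potentials were sampled at 4–6 sites per fiber in control and after drug, giving Vmax and APD to −60 mV.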
# Canis familiaris [2] = assay: Ventricular conduction time by the compound in open chest anesthetized dog, after iv administration at a dose of 0.25 mg/kg.; type: functional, Canis lupus familiaris, Heart
# Outline: (§2)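 Mongrel dogs were anesthetized with sodium pentobarbital (30 mg/kg iv, then 5 mg/kg per h), the chest opened, and the heart paced at BCL 300 ms. Compound was given iv or intraduodenally. Ventricular conduction time was taken as the interval between electrograms at the proximal and distal sites of the recording electrode array. 2-5 dogs per dose.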
# Canis familiaris [3] = species: Canis familiaris; assay: Maximum rate of rise of the upstroke of transmembrane potential, in canine Purkinje Fibers at a concentration of 0.03 uM at 1000 ms (simulating normal heart rate); type: functional; conditions: Canis lupus familiaris, Purkinje fiber; outline: as §1
# Canis familiaris [4] = assay: Mean arterial pressure by the compound in open chest anesthetized dog, after iv administration at a dose of 0.05 mg/kg.; type: functional, Canis lupus familiaris, Artery
# Outline: (§3)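 Hemodynamics (heart rate, mean arterial pressure) recorded in pentobarbital-anesthetized (30 mg/kg iv, 5 mg/kg per h maintenance) open-chest mongrel dogs during the refractoriness study at BCL 300 ms. Readings were taken before and after iv or intraduodenal compound and expressed as change from control.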
# Canis familiaris [5] = species: Canis familiaris; assay: Maximum rate of rise of the upstroke of transmembrane potential, in canine Purkinje Fibers at a concentration of 0.03 uM at 300 ms (simulating tachycardia); type: functional; conditions: Canis lupus familiaris, Purkinje fiber; outline: as §1
# Canis familiaris [6] = species: Canis familiaris; assay: Maximum rate of rise of the upstroke of transmembrane potential, in canine Purkinje Fibers at a concentration of 0.01 uM at 300 ms (simulating tachycardia); type: functional; conditions: Canis lupus familiaris, Purkinje fiber; outline: as §1
# Canis familiaris [7] = assay: Atrial effective refractory period by the compound in open chest anesthetized dog, after iv administration at a dose of 0.25 mg/kg.; type: functional, Canis lupus familiaris, Cardiac atrium
# Outline: (§4)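 Open-chest mongrel dogs under sodium pentobarbital anesthesia (30 mg/kg iv plus 5 mg/kg per h), paced at basic cycle length 300 ms. Atrial effective refractory period was determined by electrical stimulation before and after iv or intraduodenal compound and reported as change from control.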
# Canis familiaris [8] = species: Canis familiaris; assay: repolarization to reach -60mV, in canine Purkinje Fibers at a concentration of 0.03 uM at 1000 ms (simulating normal heart rate); type: functional, Canis lupus familiaris, Purkinje fiber
# Outline: (§5)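 Purkinje fiber bundles were stimulated with square-wave current pulses of 2.0 ms at twice threshold and equilibrated for at least 1 h, or until action potential parameters were steady. Each concentration was superfused for 45-60 min to reach steady state. Action potentials were recorded at four to six sites per fiber, under control and after drug.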
# Canis familiaris [9] = assay: Heart beat by the compound in open chest anesthetized dog, after iv administration at a dose of 0.25 mg/kg.; type: functional, Canis lupus familiaris; outline: as §3
# Canis familiaris [10] = species: Canis familiaris; assay: Maximum rate of rise of the upstroke of transmembrane potential, in canine Purkinje Fibers at a concentration of 0.10 uM at 1000 ms (simulating normal heart rate); type: functional; conditions: Canis lupus familiaris, Purkinje fiber; outline: as §1
# Canis familiaris [11] = assay: Mean arterial pressure by the compound in open chest anesthetized dog, after iv administration at a dose of 0.25 mg/kg.; type: functional, Canis lupus familiaris, Artery; outline: as §3
# Canis familiaris [12] = species: Canis familiaris; assay: Maximum rate of rise of the upstroke of transmembrane potential, in canine Purkinje Fibers at a concentration of 0.10 uM at 300 ms (simulating tachycardia); type: functional; conditions: Canis lupus familiaris, Purkinje fiber; outline: as §1
# Canis familiaris [13] = species: Canis familiaris; assay: Repolarization to reach -60mV, in canine Purkinje Fibers at a concentration of 0.10 uM at 300 ms (simulating tachycardia); type: functional, Canis lupus familiaris, Purkinje fiber; outline: as §1
# Canis familiaris [14] = species: Canis familiaris; assay: repolarization to reach -60mV, in canine Purkinje Fibers at a concentration of 0.10 uM at 1000 ms (simulating normal heart rate); type: functional, Canis lupus familiaris, Purkinje fiber; outline: as §5
# Canis familiaris [15] = species: Canis familiaris; assay: Repolarization to reach -60mV, in canine Purkinje Fibers at a concentration of 0.03 uM at 300 ms (simulating tachycardia); type: functional, Canis lupus familiaris, Purkinje fiber; outline: as §1
# Canis familiaris [16] = assay: Heart beat by the compound in open chest anesthetized dog, after iv administration at a dose of 0.05 mg/kg.; type: functional, Canis lupus familiaris; outline: as §3
# Canis familiaris [17] = species: Canis familiaris; assay: repolarization to reach -60mV, in canine Purkinje Fibers at a concentration of 0.01 uM at 1000 ms (simulating normal heart rate); type: functional, Canis lupus familiaris, Purkinje fiber; outline: as §5
# Canis familiaris [18] = assay: Atrial effective refractory period by the compound in open chest anesthetized dog, after iv administration at a dose of 0.05 mg/kg.; type: functional, Canis lupus familiaris, Cardiac atrium; outline: as §4
# Canis familiaris [19] = assay: Atrial conduction time by the compound in open chest anesthetized dog, after iv administration at a dose of 0.25 mg/kg.; type: functional, Canis lupus familiaris, Cardiac atrium
# Outline: (§6)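 Mongrel dogs anesthetized with sodium pentobarbital (30 mg/kg iv, then 5 mg/kg per h), chest opened, paced at BCL 300 ms. Atrial conduction time was taken as the interval between electrograms recorded at the proximal and distal sites of the atrial recording electrode array, before and after iv or intraduodenal dosing. Values are changes from control.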
# Canis familiaris [20] = assay: Ventricular effective refractory period by the compound in open chest anesthetized dog, after iv administration at a dose of 0.25 mg/kg.; type: functional, Canis lupus familiaris, Heart
# Canis familiaris [21] = assay: Atrial conduction time by the compound in open chest anesthetized dog, after iv administration at a dose of 0.05 mg/kg.; type: functional, Canis lupus familiaris, Cardiac atrium; outline: as §6
# Canis familiaris [22] = assay: Ventricular effective refractory period by the compound in open chest anesthetized dog, after iv administration at a dose of 0.05 mg/kg.; type: functional, Canis lupus familiaris, Heart
# Canis familiaris [23] = assay: Ventricular conduction time by the compound in open chest anesthetized dog, after iv administration at a dose of 0.05 mg/kg.; type: functional, Canis lupus familiaris, Heart; outline: as §2
# Canis familiaris [24] = species: Canis familiaris; assay: Maximum rate of rise of the upstroke of transmembrane potential, in canine Purkinje Fibers at a concentration of 0.01 uM at 1000 ms (simulating normal heart rate); type: functional; conditions: Canis lupus familiaris, Purkinje fiber; outline: as §1
# Canis familiaris [25] = assay: Atrial effective refractory period by the compound in open chest anesthetized dog, after iv administration at a dose of 0.50 mg/kg.; type: functional, Canis lupus familiaris, Cardiac atrium; conditions: dose 0.5 mg/kg; outline: as §4
# Canis familiaris [26] = assay: Ventricular effective refractory period by the compound in open chest anesthetized dog, after iv administration at a dose of 0.50 mg/kg.; type: functional, Canis lupus familiaris, Heart; conditions: dose 0.5 mg/kg
# Canis familiaris [27] = assay: Atrial conduction time by the compound in open chest anesthetized dog, after iv administration at a dose of 0.50 mg/kg.; type: functional, Canis lupus familiaris, Cardiac atrium; conditions: dose 0.5 mg/kg; outline: as §6
# Canis familiaris [28] = assay: Ventricular conduction time by the compound in open chest anesthetized dog, after iv administration at a dose of 0.50 mg/kg.; type: functional, Canis lupus familiaris, Heart; conditions: dose 0.5 mg/kg; outline: as §2
# Canis familiaris [29] = assay: Mean arterial pressure by the compound in open chest anesthetized dog, after iv administration at a dose of 0.50 mg/kg.; type: functional, Canis lupus familiaris, Artery; conditions: dose 0.5 mg/kg; outline: as §3
# Canis familiaris [30] = assay: Heart beat by the compound in open chest anesthetized dog, after iv administration at a dose of 0.50 mg/kg.; type: functional, Canis lupus familiaris; conditions: dose 0.5 mg/kg; outline: as §3
smiles,measurement,setting,value
CN(CCCOc1ccc(NS(C)(=O)=O)cc1)Cc1ccc2cc(NS(C)(=O)=O)ccc2n1,APD,Canis familiaris [1],15%
same,VCT,Canis familiaris [2],-3
same,Vmax,Canis familiaris [3],-8
same,MBP,Canis familiaris [4],4
same,Vmax,Canis familiaris [5],-9
same,Vmax,Canis familiaris [6],-1
same,AERP,Canis familiaris [7],70
same,APD,Canis familiaris [8],56%
same,HR,Canis familiaris [9],-26
same,Vmax,Canis familiaris [10],-12
same,MBP,Canis familiaris [11],4
same,Vmax,Canis familiaris [12],-14
same,APD,Canis familiaris [13],22%
same,APD,Canis familiaris [14],73%
same,APD,Canis familiaris [15],17%
same,HR,Canis familiaris [16],-16
same,APD,Canis familiaris [17],36%
same,AERP,Canis familiaris [18],53
same,ACT,Canis familiaris [19],-4
same,VERP,Canis familiaris [20],36
same,ACT,Canis familiaris [21],-5
same,VERP,Canis familiaris [22],26
same,VCT,Canis familiaris [23],-1
same,Vmax,Canis familiaris [24],-1
Cc1cccc(CCN2CCC(C(=O)c3ccc(NS(C)(=O)=O)cc3)CC2)n1,APD,Canis familiaris [1],11%
same,VCT,Canis familiaris [2],-2
same,MBP,Canis familiaris [4],2
same,AERP,Canis familiaris [7],38
same,APD,Canis familiaris [8],53%
same,HR,Canis familiaris [9],-25
same,AERP,Canis familiaris [25],44
same,VERP,Canis familiaris [26],24
same,ACT,Canis familiaris [27],1
same,VCT,Canis familiaris [28],-3
same,MBP,Canis familiaris [11],-11
same,MBP,Canis familiaris [29],-15
same,APD,Canis familiaris [13],24%
same,HR,Canis familiaris [30],-29
same,APD,Canis familiaris [14],54%
same,HR,Canis familiaris [16],-10
same,APD,Canis familiaris [17],27%
same,AERP,Canis familiaris [18],28
same,ACT,Canis familiaris [19],1
same,VERP,Canis familiaris [20],23
same,ACT,Canis familiaris [21],1
same,VERP,Canis familiaris [22],18
same,VCT,Canis familiaris [23],-3
